{
  "source": "ChEMBL document CHEMBL4406851",
  "about": "“Design, synthesis and biological evaluation of cinnamic acid derivatives with synergetic neuroprotection and angiogenesis effect” (Eur J Med Chem, 2019)",
  "key": {"SH-SY5Y [1]": {"test_system": "SH-SY5Y", "assay": "Inhibition of H2O2-induced apoptosis in human SH-SY5Y cells assessed as late apoptotic cells at 1.56 uM preincubated for 24 hrs followed by H2O2 addition measured after 4 hrs by Annexin V-FITC/propidium iodide staining based flow cytometry (reference value: 26.5 %)", "format": "functional", "design": "scale not given: the % may be the effect or the level left", "how_it_was_run": "(§1)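 Cells were seeded at 3.5×10^4 cells/mL in 6-well plates at 37 °C, 5% CO2. Compound was added at three concentrations for 24 h, then H2O2 (4.8 mM stock solution) to model and drug wells for 4 h. Cells were collected, washed in cold PBS and resuspended in annexin-binding buffer. Staining was annexin V-FITC 10 min, then PI 5 min, in the dark, followed by flow cytometry with quadrant gating.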"}, "SH-SY5Y [2]": {"test_system": "SH-SY5Y", "assay": "Inhibition of H2O2-induced apoptosis in human SH-SY5Y cells assessed as normal cells at 1.56 uM preincubated for 24 hrs followed by H2O2 addition measured after 4 hrs by Annexin V-FITC/propidium iodide staining based flow cytometry (reference value: 67.2 %)", "format": "functional", "design": "scale not given: the % may be the effect or the level left", "how_it_was_run": "as §1"}, "SH-SY5Y [3]": {"test_system": "SH-SY5Y", "assay": "Inhibition of H2O2-induced apoptosis in human SH-SY5Y cells assessed as normal cells at 3.13 uM preincubated for 24 hrs followed by H2O2 addition measured after 4 hrs by Annexin V-FITC/propidium iodide staining based flow cytometry (reference value: 67.2 %)", "format": "functional", "design": "scale not given: the % may be the effect or the level left", "how_it_was_run": "as §1"}, "[4]": {"assay": "Inhibition of H2O2-induced apoptosis in human HBMEC2 cells assessed as normal cells at 6.25 uM preincubated for 24 hrs followed by H2O2 addition measured after 4 hrs by Annexin V-FITC/propidium iodide staining based flow cytometry (reference value: 62.1 %)", "format": "functional, HBMEC-2", "design": "scale not given: the % may be the effect or the level left", "how_it_was_run": "as §1"}, "Chorioallantoic membrane [5]": {"test_system": "Chorioallantoic membrane", "assay": "Induction of angiogenesis in chicken chorioallantoic membrane assessed as increase in vascular density at 1 mg/ml measured after 48 hrs by dissecting microscopic analysis", "format": "functional, cell membranes", "details": "Gallus gallus", "how_it_was_run": "(§2)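 Fertile eggs were incubated 7 days at 37 °C and 60% humidity. A small window was opened at one end and the membrane was wetted with a drop of sterile saline. Test solution (0.5, 1 or 2 mg/mL) was applied to the allantoic membrane, with PBS for controls. After 48 h the membrane was separated from the shell, then viewed and photographed under a dissecting microscope.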"}, "Chorioallantoic membrane [6]": {"test_system": "Chorioallantoic membrane", "assay": "Induction of angiogenesis in chicken chorioallantoic membrane assessed as increase in microvessel formation at 1 mg/ml measured after 48 hrs by dissecting microscopic analysis", "format": "functional, cell membranes", "details": "Gallus gallus", "how_it_was_run": "as §2"}, "HBMEC-2 [7]": {"test_system": "HBMEC-2", "assay": "Protection against H2O2-induced apoptosis in human HBMEC2 cells assessed as decrease in number of irregular cells preincubated for 24 hrs followed by H2O2 addition measured after 4 hrs by DAPI staining based inverted phase contrast microscopic analysis", "format": "functional, cell-based", "how_it_was_run": "(§3)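 Cells at 3.5×10^4 cells/mL in 24-well plates were pretreated 24 h with compound at three concentrations, then H2O2 (4.8 mM stock) for 4 h. After PBS washes, cells were fixed in 4% paraformaldehyde/70% cold ethanol for 10 min. Staining was 6% Giemsa or DAPI for 5 min in the dark. Random fields were photographed at 200× by microscope, alongside control and model groups.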"}, "Gallus gallus": {"species_on_record": "Gallus gallus", "assay": "Induction of angiogenesis in chicken embryo assessed as up regulation of VEGFR2 mRNA expression at 1 mg/ml by RT-PCR analysis", "format": "functional, organism-based", "how_it_was_run": "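Total RNA came from chick embryos of the 1 mg/mL CAM group (Trizol extraction) and was reverse-transcribed with M-MLV. SYBR real-time PCR ran 40 cycles of 94 °C 15 s / 60 °C 35 s, then 72 °C 10 min. Expression was quantified relative to controls by the 2^-ΔΔCT method.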"}, "HBMEC-2 [8]": {"test_system": "HBMEC-2", "assay": "Protection against H2O2-induced mitochondrial dysfunction in human HBMEC2 cells assessed as recovery of mitochondrial membrane potential at 1.56 to 6.25 uM preincubated for 24 hrs followed by H202 addition measured after 4 hrs by Rh123 staining based inverted light microscopic analysis", "format": "functional, cell-based", "how_it_was_run": "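Cells in 96-well plates (3.5×10^4 cells/mL) were grown 24 h. They were pretreated 24 h with compound at three concentrations, then exposed to H2O2 (4.8 mM stock) for 4 h. Medium was removed and Rh123 added for 30 min at 37 °C. Cells were washed twice in cold PBS and examined immediately under an inverted microscope for green fluorescence.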"}, "SH-SY5Y [9]": {"test_system": "SH-SY5Y", "assay": "Inhibition of H2O2-induced apoptosis in human SH-SY5Y cells assessed as necrotic cells at 1.56 uM preincubated for 24 hrs followed by H2O2 addition measured after 4 hrs by Annexin V-FITC/propidium iodide staining based flow cytometry (reference value: 0.9 %)", "format": "functional", "design": "scale not given: the % may be the effect or the level left", "how_it_was_run": "as §1"}, "SH-SY5Y [10]": {"test_system": "SH-SY5Y", "assay": "Inhibition of H2O2-induced apoptosis in human SH-SY5Y cells assessed as early apoptotic cells at 1.56 uM preincubated for 24 hrs followed by H2O2 addition measured after 4 hrs by Annexin V-FITC/propidium iodide staining based flow cytometry (reference value: 5.4 %)", "format": "functional", "design": "scale not given: the % may be the effect or the level left", "how_it_was_run": "as §1"}, "SH-SY5Y [11]": {"test_system": "SH-SY5Y", "assay": "Protection against H2O2-induced apoptosis in human SH-SY5Y cells assessed as decrease in number of irregular cells preincubated for 24 hrs followed by H2O2 addition measured after 4 hrs by DAPI staining based inverted phase contrast microscopic analysis", "format": "functional, cell-based", "how_it_was_run": "as §3"}, "HBMEC-2 [12]": {"test_system": "HBMEC-2", "assay": "Protection against H2O2-induced apoptosis in human HBMEC2 cells assessed as reduction in cell shrinkage at 1.56 to 6.25 uM preincubated for 24 hrs followed by H2O2 addition and measured after 4 hrs by Giemsa staining based inverted phase contrast microscopic analysis", "format": "functional", "how_it_was_run": "as §3"}, "HBMEC-2 [13]": {"test_system": "HBMEC-2", "assay": "Protection against H2O2-induced apoptosis in human HBMEC2 cells assessed as increase in cell number at 1.56 to 6.25 uM preincubated for 24 hrs followed by H2O2 addition and measured after 4 hrs by Giemsa staining based inverted phase contrast microscopic analysis", "format": "functional", "how_it_was_run": "as §3"}, "SH-SY5Y [14]": {"test_system": "SH-SY5Y", "assay": "Protection against H2O2-induced apoptosis in human SH-SY5Y cells assessed as increase in cell number at 1.56 to 6.25 uM preincubated for 24 hrs followed by H2O2 addition measured after 4 hrs by Giemsa staining based inverted phase contrast microscopic analysis", "format": "functional", "how_it_was_run": "as §3"}, "[15]": {"assay": "Inhibition of H2O2-induced apoptosis in human HBMEC2 cells assessed as necrotic cells at 6.25 uM preincubated for 24 hrs followed by H2O2 addition measured after 4 hrs by Annexin V-FITC/propidium iodide staining based flow cytometry (reference value: 0.4 %)", "format": "functional, HBMEC-2", "design": "scale not given: the % may be the effect or the level left", "how_it_was_run": "as §1"}, "SH-SY5Y [16]": {"test_system": "SH-SY5Y", "assay": "Inhibition of H2O2-induced apoptosis in human SH-SY5Y cells assessed as early apoptotic cells at 3.13 uM preincubated for 24 hrs followed by H2O2 addition measured after 4 hrs by Annexin V-FITC/propidium iodide staining based flow cytometry (reference value: 5.4 %)", "format": "functional", "design": "scale not given: the % may be the effect or the level left", "how_it_was_run": "as §1"}, "[17]": {"assay": "Inhibition of H2O2-induced apoptosis in human HBMEC2 cells assessed as normal cells at 3.13 uM preincubated for 24 hrs followed by H2O2 addition measured after 4 hrs by Annexin V-FITC/propidium iodide staining based flow cytometry (reference value: 62.1 %)", "format": "functional, HBMEC-2", "design": "scale not given: the % may be the effect or the level left", "how_it_was_run": "as §1"}, "HBMEC-2 [18]": {"test_system": "HBMEC-2", "assay": "Protection against H2O2-induced apoptosis in human HBMEC2 cells assessed as increase in cell number preincubated for 24 hrs followed by H2O2 addition measured after 4 hrs by DAPI staining based inverted phase contrast microscopic analysis", "format": "functional", "how_it_was_run": "as §3"}},
  "note": "Calls of active or inactive are those of the source. The calls are words filed in the database; no cut-off is given here.",
  "data": [
    {"smiles": "COc1cc(CNC(=O)/C=C/c2cc(OC)c(OC)cc2OC)ccc1O", "values": [
      {"measurement": "Activity", "setting": "SH-SY5Y [1]", "result": 23.9, "unit": "%"},
      {"measurement": "Activity", "setting": "SH-SY5Y [2]", "result": 70.4, "unit": "%"},
      {"measurement": "Activity", "setting": "SH-SY5Y [3]", "result": 74.7, "unit": "%"},
      {"measurement": "Activity", "setting": "[4]", "result": 81.4, "unit": "%"},
      {"measurement": "Activity", "setting": "Chorioallantoic membrane [5]", "result": "Active"},
      {"measurement": "Activity", "setting": "Chorioallantoic membrane [6]", "result": "Active"},
      {"measurement": "Activity", "setting": "HBMEC-2 [7]", "result": "Dose-dependent effect"},
      {"measurement": "Activity", "setting": "Gallus gallus", "result": "Active"},
      {"measurement": "Activity", "setting": "HBMEC-2 [8]", "result": "Active"},
      {"measurement": "Activity", "setting": "SH-SY5Y [9]", "result": 1.4, "unit": "%"},
      {"measurement": "Activity", "setting": "SH-SY5Y [10]", "result": 4.3, "unit": "%"},
      {"measurement": "Activity", "setting": "SH-SY5Y [11]", "result": "Dose-dependent effect"},
      {"measurement": "Activity", "setting": "HBMEC-2 [12]", "result": "Active"},
      {"measurement": "Activity", "setting": "HBMEC-2 [13]", "result": "Active"},
      {"measurement": "Activity", "setting": "SH-SY5Y [14]", "result": "Active"},
      {"measurement": "Activity", "setting": "[15]", "result": 0.1, "unit": "%"},
      {"measurement": "Activity", "setting": "SH-SY5Y [16]", "result": 4.2, "unit": "%"},
      {"measurement": "Activity", "setting": "[17]", "result": 80.5, "unit": "%"},
      {"measurement": "Activity", "setting": "HBMEC-2 [18]", "result": "Dose-dependent effect"}
    ]}
  ]
}
